Results: ChEMBL document CHEMBL1921792, “Synthesis and anticonvulsant activity of trans- and cis-2-(2,6-dimethylphenoxy)-N-(2- or 4-hydroxycyclohexyl)acetamides and their amine analogs” (Bioorg Med Chem, 2011)
Active and inactive are the calls of the source. The rule behind the calls is not given here.

What was measured:
[1] = tested on: Mus musculus; assay: Anticonvulsant activity in mouse assessed as protection against maximal electric shock-induced seizures at 300 mg/kg, ip after 4 hrs; type: functional, organism-based; design: dose 300 mg/kg
Outline: (§1)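 Phase I maximal electroshock screen in mice. Compound given ip as a suspension in 0.5% methylcellulose at 30, 100 or 300 mg/kg, tested at 30 min and 4 h. Small groups (1–8); result is number protected/number tested.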

[2] = tested on: Mus musculus; assay: Anticonvulsant activity in mouse assessed as protection against maximal electric shock-induced seizures at 300 mg/kg, ip after 0.5 hrs; type: functional, organism-based; design: dose 300 mg/kg; outline: as §1
[3] = tested on: Rattus norvegicus; assay: Neurotoxicity in rat assessed as neurological deficit at 30 mg/kg, po after 0.5 hrs […]; type: toxicity, organism-based; design: dose 30 mg/kg, route oral; settings: in vivo
Outline: (§2)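 Rats given the compound, suspended in 0.5% methylcellulose, by the stated route and dose. Neurological deficit was recorded at the listed times as ataxia and loss of placing response and muscle tone. Reported as number of rats showing toxicity/number tested.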

[4] = tested on: Rattus norvegicus; assay: Neurotoxicity in rat assessed as neurological deficit at 30 mg/kg, po after 0.25 hrs […]; type: toxicity, organism-based; design: dose 30 mg/kg, route oral; settings: in vivo; outline: as §2
[5] = tested on: Mus musculus; assay: Anticonvulsant activity in mouse assessed as protection against maximal electric shock-induced seizures at 100 mg/kg, ip after 4 hrs; type: functional, organism-based; design: dose 100 mg/kg; outline: as §1
[6] = tested on: Mus musculus; assay: Anticonvulsant activity against subcutaneous pentylenetetrazole-induced seizures in mouse at 30 mg/kg, ip after 4 hrs; type: functional, organism-based; design: dose 30 mg/kg
Outline: (§3)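 Phase I screen in mice. Compound given ip as a suspension in 0.5% methylcellulose, read at 30 min and 4 h. Pentylenetetrazole 85 mg/kg in 0.9% NaCl was injected sc into the posterior midline and animals watched ≥30 min. Protection meant no clonic spasm lasting ≥5 s. Groups of 1–8 animals; result is protected/tested.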

[7] = tested on: Mus musculus; assay: Anticonvulsant activity against subcutaneous pentylenetetrazole-induced seizures in mouse at 30 mg/kg, ip after 0.5 hrs; type: functional, organism-based; design: dose 30 mg/kg; outline: as §3
[8] = tested on: Rattus norvegicus; assay: Neurotoxicity in rat assessed as neurological deficit at 30 mg/kg, po after 2 hrs […]; type: toxicity, organism-based; design: dose 30 mg/kg, route oral; settings: in vivo; outline: as §2
[9] = tested on: Mus musculus; assay: Anticonvulsant activity against subcutaneous pentylenetetrazole-induced seizures in mouse at 100 mg/kg, ip after 0.5 hrs; type: functional, organism-based; design: dose 100 mg/kg; outline: as §3
[10] = tested on: Mus musculus; assay: Neurotoxicity in mouse assessed as inability to maintain equilibrium on rotarod at 300 mg/kg, ip after 4 hrs by rotarod test; type: toxicity, organism-based; design: dose 300 mg/kg, route intraperitoneal; settings: in vivo
Outline: (§4)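 Drug given ip to mice as a suspension in 0.5% methylcellulose. At the stated time after dosing, each mouse was placed on a 1 inch knurled rod turning at 6 rpm. Neurotoxicity = inability to stay balanced at least 1 min in each of three trials. Scored as animals toxic/animals tested in small groups.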

[11] = tested on: Mus musculus; assay: Anticonvulsant activity against subcutaneous pentylenetetrazole-induced seizures in mouse at 300 mg/kg, ip after 4 hrs; type: functional, organism-based; design: dose 300 mg/kg; outline: as §3
[12] = tested on: Mus musculus; assay: Anticonvulsant activity against subcutaneous pentylenetetrazole-induced seizures in mouse at 100 mg/kg, ip after 4 hrs; type: functional, organism-based; design: dose 100 mg/kg; outline: as §3
[13] = tested on: Mus musculus; assay: Anticonvulsant activity in mouse assessed as protection against maximal electric shock-induced seizures at 30 mg/kg, ip after 0.5 hrs; type: functional, organism-based; design: dose 30 mg/kg; outline: as §1
[14] = tested on: Mus musculus; assay: Neurotoxicity in mouse assessed as inability to maintain equilibrium on rotarod at 100 mg/kg, ip after 4 hrs by rotarod test; type: toxicity, organism-based; design: dose 100 mg/kg, route intraperitoneal; settings: in vivo; outline: as §4
[15] = tested on: Mus musculus; assay: Anticonvulsant activity in mouse assessed as protection against maximal electric shock-induced seizures at 30 mg/kg, ip after 4 hrs; type: functional, organism-based; design: dose 30 mg/kg; outline: as §1
[16] = tested on: Mus musculus; assay: Neurotoxicity in mouse assessed as inability to maintain equilibrium on rotarod at 30 mg/kg, ip after 4 hrs by rotarod test; type: toxicity, organism-based; design: dose 30 mg/kg, route intraperitoneal; settings: in vivo; outline: as §4
[17] = tested on: Mus musculus; assay: Neurotoxicity in mouse assessed as inability to maintain equilibrium on rotarod at 30 mg/kg, ip after 0.5 hrs by rotarod test; type: toxicity, organism-based; design: dose 30 mg/kg, route intraperitoneal; settings: in vivo; outline: as §4
[18] = tested on: Rattus norvegicus; assay: Anticonvulsant activity in rat assessed as protection against maximal electric shock-induced seizures at 30 mg/kg, po after 0.25 hrs; type: functional, organism-based; design: dose 30 mg/kg
Outline: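 MES test in rats dosed orally at 30 mg/kg as a suspension in 0.5% methylcellulose, read at 0.25–4 h. Four rats per time point; result is protected/tested.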

[19] = tested on: Rattus norvegicus; assay: Neurotoxicity in rat assessed as neurological deficit at 30 mg/kg, po after 4 hrs by rotarod test; type: toxicity, organism-based; design: dose 30 mg/kg, route oral; settings: in vivo; outline: as §2
[20] = tested on: Mus musculus; assay: Anticonvulsant activity against subcutaneous pentylenetetrazole-induced seizures in mouse at 300 mg/kg, ip after 0.5 hrs; type: functional, organism-based; design: dose 300 mg/kg; outline: as §3
[21] = tested on: Rattus norvegicus; assay: Neurotoxicity in rat assessed as neurological deficit at 30 mg/kg, po after 1 hr […]; type: toxicity, organism-based; design: dose 30 mg/kg, route oral; settings: in vivo; outline: as §2
[22] = tested on: Mus musculus; assay: Anticonvulsant activity in mouse assessed as protection against maximal electric shock-induced seizures at 100 mg/kg, ip after 0.5 hrs; type: functional, organism-based; design: dose 100 mg/kg; outline: as §1
[23] = tested on: Mus musculus; assay: Neurotoxicity in mouse assessed as inability to maintain equilibrium on rotarod at 100 mg/kg, ip after 0.5 hrs by rotarod test; type: toxicity, organism-based; design: dose 100 mg/kg, route intraperitoneal; settings: in vivo; outline: as §4
[24] = tested on: Mus musculus; assay: Neurotoxicity in mouse assessed as inability to maintain equilibrium on rotarod at 300 mg/kg, ip after 0.5 hrs by rotarod test; type: toxicity, organism-based; design: dose 300 mg/kg, route intraperitoneal; settings: in vivo; outline: as §4
[25] = tested on: N1E-115; assay: Blockade of voltage-gated sodium channel in mouse N1E-115 cells assessed as stimulation at 100 umol at -90 mV holding potential by whole-cell patch clamp electrophysiological assay relative to control; type: cell-based
Outline: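 Whole-cell patch clamp with borosilicate glass electrodes on single cultured N1E-115 neuroblastoma cells. Compound at 100 µmol, holding potential -90 mV. Voltage-dependent sodium current expressed as % of control stimulation (no compound). Results from 5–8 cells averaged with SEM; significance by Student's t-test.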

Structure (SMILES)	Activity [1]	Activity [2]	Activity [5]	Activity [6]	Activity [7]	Activity [9]	Activity [10]	Activity [11]	Activity [12]	Activity [13]	Activity [14]	Activity [15]	Activity [16]	Activity [17]	Activity [20]	Activity [23]	also measured
Cc1cccc(C)c1OCC(=O)N[C@@H]1CCCC[C@H]1O.O=C(O)C(O)C(O)C(=O)O	inactive	Active	inactive	inactive	inactive	inactive	Non-toxic	inactive	inactive	inactive	Non-toxic	inactive	Non-toxic	Non-toxic	inactive	–	Activity [3]: Non-toxic; Activity [4]: Non-toxic; Activity [8]: Non-toxic; Activity [18]: inactive; Activity [19]: Non-toxic; Activity [21]: Non-toxic; Activity [22]: inactive
Cc1cccc(C)c1OCC(=O)N[C@@H]1CCCC[C@@H]1O	inactive	Active	inactive	inactive	inactive	inactive	Non-toxic	inactive	inactive	inactive	Non-toxic	inactive	Non-toxic	Non-toxic	inactive	Non-toxic	Activity [24]: Non-toxic
Cc1cccc(C)c1OCC(=O)N[C@H]1CCCC[C@H]1O	inactive	Active	inactive	inactive	inactive	inactive	Non-toxic	inactive	inactive	inactive	Non-toxic	inactive	Non-toxic	Non-toxic	Active	Non-toxic	–
NC(=O)N1c2ccccc2C=Cc2ccccc21	–	–	–	–	–	–	–	–	–	–	–	–	–	–	–	–	Activity [25]: 78%
